Converted amounts (≈) assume the structure as drawn. The source made the active and inactive calls. The rule behind the calls is not given here. Bridge positions count the residues as written; N and C are the ends. Peptide text beside a SMILES is read from it.
What was measured:
[1] = system: Escherichia coli; test: Antibacterial activity against Escherichia coli ATCC 25922 treated with PBS after 16 hrs by broth dilution method; format: functional; conditions: ATCC 25922, 16 h
Procedure, shortened: (§1)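 Salt sensitivity of the MIC. Peptide was tested in water, NaCl, CaCl2, MgCl2 or PBS (Na2HPO4-NaH2PO4, pH 7.4), with every salt at 150 mM. Values are means of three independent experiments, each run in duplicate.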

[2] = system: Pseudomonas aeruginosa; test: Antibacterial activity against Pseudomonas aeruginosa ATCC 27853 treated with NaCl after 16 hrs by broth dilution method; format: functional; conditions: ATCC 27853, 16 h; procedure, shortened: as §1
[3] = system: Bacillus subtilis; test: Antibacterial activity against Bacillus subtilis 6633 treated with PBS after 16 hrs by broth dilution method; format: functional; conditions: Bacillus subtilis, 6633, 16 h; procedure, shortened: as §1
[4] = system: Bacillus subtilis; test: Antibacterial activity against Bacillus subtilis 6633 after 16 hrs by broth dilution method; format: functional; conditions: Bacillus subtilis, 6633, 16 h
Procedure, shortened: (§2)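 MIC determined by an earlier in-house method. Values are means of three independent experiments, each run in duplicate.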

[5] = system: Escherichia coli; test: Antibacterial activity against Escherichia coli ATCC 25922 after 16 hrs by broth dilution method; format: functional; conditions: ATCC 25922, 16 h
Procedure, shortened: (§3)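 MIC read-out, reported in µg/mL with µM equivalents. Each value is the mean of three independent experiments, each run in duplicate.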

[6] = system: Bacillus subtilis; test: Antibacterial activity against Bacillus subtilis 6633 treated with NaCl after 16 hrs by broth dilution method; format: functional; conditions: Bacillus subtilis, 6633, 16 h; procedure, shortened: as §1
[7] = system: Candida albicans; test: Antifungal activity against Candida albicans ATCC 2002 treated with NaCl after 16 hrs by broth dilution method; format: functional; conditions: ATCC 2002, 16 h; procedure, shortened: as §1
[8] = system: RAW264.7; test: Antiinflammatory activity in mouse RAW264.7 cells assessed as inhibition of LPS-induced JNK2 expression preincubated for 1 hr prior to LPS-challenge measured after 3 hrs by Western blotting analysis; format: functional, cell-based
Procedure, shortened: (§4)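 RAW 264.7 cells (1 × 10^6/well) were serum-starved in RPMI-1640 for 16 h. They were pretreated with peptide (0, 5, 10, 20 µg/mL) for 1 h, then given LPS (E. coli 055:B5, 0 or 100 ng/mL) for 3 h. Cells were washed in ice-cold PBS, and cytoplasmic or nuclear fractions were blotted for TLR4, JNK, NF-κB p65 and β-actin. Control was LPS alone.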

[9] = system: Pseudomonas aeruginosa; test: Antibacterial activity against ampicillin, benzylpencillin-resistant Pseudomonas aeruginosa 08031014 after 16 hrs by broth dilution method; format: functional; conditions: Pseudomonas aeruginosa, 08031014, 16 h; procedure, shortened: as §3
[10] = system: Pseudomonas aeruginosa; test: Antibacterial activity against Pseudomonas aeruginosa ATCC 27853 treated with MgCl2 after 16 hrs by broth dilution method; format: functional; conditions: ATCC 27853, 16 h; procedure, shortened: as §1
[11] = system: Pseudomonas aeruginosa; test: Antibacterial activity against Pseudomonas aeruginosa ATCC 27853 after 16 hrs by broth dilution method; format: functional; conditions: ATCC 27853, 16 h; procedure, shortened: as §2
[12] = system: Escherichia coli; test: Bactericidal activity against Escherichia coli ATCC 25922 at MIC after 120 mins by colony counting assay (reference value: 1868.3 CFU); format: functional
[13] = system: Escherichia coli; test: Bactericidal activity against Escherichia coli ATCC 25922 at 10 times MIC after 60 mins by colony counting assay (reference value: 296 CFU); format: functional
[14] = system: Candida albicans; test: Antifungal activity against ampicillin, benzylpencillin-resistant Candida albicans 080227710 after 16 hrs by broth dilution method; format: functional; conditions: Candida albicans, 080227710, 16 h; procedure, shortened: as §3
[15] = system: Escherichia coli; test: Antibacterial activity against Escherichia coli ATCC 25922 assessed as plasma membrane rupture after 30 mins by scanning electron microscopic analysis; format: functional, organism-based
Procedure, shortened: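 E. coli (about 2 × 10^7 CFU/mL) was exposed to peptide at 1 × MIC, 37 °C, 30 min, beside an untreated control. Cells were pelleted, fixed in 2.5% buffered glutaraldehyde (4 °C, 2 h), post-fixed in 1% osmium tetroxide (2 h), dehydrated through graded ethanol, frozen in tert-butyl alcohol and vacuum-dried, then imaged by SEM.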

[16] = system: RAW264.7; test: Antiinflammatory activity in mouse RAW264.7 cells assessed as inhibition of LPS-induced NFkappaB translocation from cytoplasm to nucleus preincubated for 1 hr prior to LPS-challenge measured after 3 hrs by Western blotting analysis; format: functional, cell-based; procedure, shortened: as §4
[17] = Toxicity in human RBC assessed as induction of hemolysis after 30 mins; format: cell-based; conditions: erythrocyte, 0.5 h
Procedure, shortened: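 Human red blood cells incubated with peptide. Hemoglobin release read as absorbance at 540 nm and expressed against 1% Triton X-100 as positive control.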

[18] = system: Candida albicans; test: Antifungal activity against Candida albicans ATCC 2002 treated with water after 16 hrs by broth dilution method; format: functional; conditions: ATCC 2002, 16 h; procedure, shortened: as §1
[19] = system: RAW264.7; test: Antiinflammatory activity in mouse RAW264.7 cells assessed as inhibition of LPS-induced NO production at 20 ug/mL after 24 hrs by spectrophotometric analysis relative to control; format: functional; conditions: RAW264.7, 24 h
Procedure, shortened: (§5)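 RAW 264.7 cells (1 × 10^7) in RPMI-1640 with 10% FBS and penicillin/streptomycin were treated with peptide (2.5, 5, 10, 20 µg/mL) with or without LPS (E. coli 055:B5, 100 ng/mL) for 24 h. Medium nitrite was measured with Griess reagent at A540 against a NaNO2 standard curve. Control was LPS alone. Mean ± SEM of three separate experiments.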

[20] = system: Escherichia coli; test: Bactericidal activity against Escherichia coli ATCC 25922 at 5 times MIC after 5 mins by colony counting assay (reference value: 47.7 CFU); format: functional
[21] = system: RAW264.7; test: Cytotoxicity against mouse RAW264.7 cells at <25 ug/mL after 24 hrs by MTT assay; format: cell-based; conditions: raw264.7, 24 h
[22] = system: RAW264.7; test: Antiinflammatory activity in mouse RAW264.7 cells assessed as inhibition of LPS-induced NO production at 10 ug/mL after 24 hrs by spectrophotometric analysis relative to control; format: functional; conditions: RAW264.7, 24 h; procedure, shortened: as §5
[23] = system: Escherichia coli; test: Bactericidal activity against Escherichia coli ATCC 25922 at MIC after 10 mins by colony counting assay (reference value: 58.3 CFU); format: functional
[24] = system: RAW264.7; test: Antiinflammatory activity in mouse RAW264.7 cells assessed as inhibition of LPS-induced NO production after 24 hrs by spectrophotometric analysis; format: functional, cell-based; procedure, shortened: as §5
[25] = system: RAW264.7; test: Cytotoxicity against mouse RAW264.7 cells at >25 ug/mL after 24 hrs by MTT assay; format: cell-based; conditions: raw264.7, 24 h
[26] = system: Lipopolysaccharide (LPS); test: Binding affinity to Escherichia coli 055:B5 lipopolysaccharide by NMR titration assay
Procedure, shortened: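 2D TOCSY NMR titration: peptide 2.5 mM in 95% H2O/TFE-d3 (6:4, v/v) with 5% D2O, pH 6.2, 25 °C, alone or with LPS from E. coli 055:B5 (2.5 mM : 1 µg and 2.5 mM : 5 µg). Readout is the ratio of amide proton peak heights, free versus LPS-bound, per residue.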

[27] = system: RAW264.7; test: Antiinflammatory activity in mouse RAW264.7 cells assessed as inhibition of LPS-induced TNF alpha production at 20 ug/mL after 24 hrs by ELISA relative to control; format: functional; conditions: RAW264.7, 24 h
Procedure, shortened: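 RAW 264.7 cells (2 × 10^5) were plated and allowed to adhere. They were given peptide (2.5, 5, 10, 20 µg/mL) with or without LPS (E. coli 055:B5, 20 ng/mL) for 24 h. Supernatant TNF-α, IL-6 and MCP-1 were measured by ELISA at A450. Controls were LPS alone and untreated cells. Mean ± SEM of three separate experiments.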

## CC[C@H](C)[C@H](NC(=O)[C@H](Cc1cnc[nH]1)NC(=O)[C@H](CO)NC(=O)[C@@H](NC(=O)[C@@H](NC(=O)[C@@H](NC(=O)[C@@H](NC(=O)[C@H](CCCNC(=N)N)NC(=O)[C@H](CC(C)C)NC(=O)[C@H](CCCCN)NC(=O)[C@H](CCC(=O)O)NC(=O)[C@H](CCCCN)NC(=O)[C@H](CC(C)C)NC(=O)[C@H](CCCCN)NC(=O)[C@@H]1CSSC[C@H](NC(=O)[C@H](CCCCN)NC(=O)[C@@H](N)CCCNC(=N)N)C(=O)N[C@@H](CC(N)=O)C(=O)N[C@@H](Cc2ccccc2)C(=O)N[C@@H](CC(C)C)C(=O)N1)[C@@H](C)O)C(C)C)[C@@H](C)CC)[C@@H](C)O)C(=O)N[C@@H](CC(=O)O)C(=O)N[C@@H](CCCCN)C(=O)N[C@H](C(=O)N[C@@H](CC(C)C)C(=O)N[C@@H](CCCNC(=N)N)C(=O)N1CCC[C@H]1C(=O)N[C@@H](CCC(N)=O)C(=O)NCC(=O)O)C(C)C (H-RKCNFLCKLKEKLRTVITSHIDKVLRPQG-OH; disulfide 3-7)
[1]
  MIC: 2.35 µg/mL (≈ 0.686 µM)
[2]
  MIC: 9.38 µg/mL (≈ 2.74 µM)
[3]
  MIC: > 100 µg/mL
[4]
  MIC: > 100 µg/mL
[5]
  MIC: 1.37 µM (≈ 4.69 µg/mL)
[6]
  MIC: 75 µg/mL (≈ 21.9 µM)
[7]
  MIC: 2.35 µg/mL (≈ 0.686 µM)
[8]
  inhibition: Dose-dependent effect
[9]
  MIC: 10.9 µM (≈ 37.5 µg/mL)
[10]
  MIC: 18.8 µg/mL (≈ 5.48 µM)
[11]
  MIC: 5.48 µM (≈ 18.8 µg/mL)
[12]
  CFU: 0
[13]
  CFU: 0
[14]
  MIC: 5.48 µM (≈ 18.8 µg/mL)
[15]
  Activity: Active
[16]
  inhibition: Dose-dependent effect
[17]
  Activity: Dose-dependent effect
[18]
  MIC: 4.69 µg/mL (≈ 1.37 µM)
[19]
  inhibition at 20 µg/mL: 70%
[20]
  CFU: 29.7
[21]
  Activity: Non-toxic
[22]
  inhibition at 10 µg/mL: 50%
[23]
  CFU: 23.7
[24]
  inhibition: Dose-dependent effect
[25]
  Activity: Toxic
[26]
  Activity: Active
[27]
  inhibition at 20 µg/mL: 60%

Source: ChEMBL document CHEMBL2346560, “Structure and function of a potent lipopolysaccharide-binding antimicrobial and anti-inflammatory peptide” (J Med Chem, 2013)
